Screening results: PubChem, several laboratories
In the library only some 2.3% were active in any assay of this set; here they are far more common.
NR2E3 ag-1: activates human NR2E3 receptor; Q9Y5X4; CHO-S Gal4-NCOR/VP16-NR2E3 two-hybrid, luciferase; inhibition of corepressor binding, % at 3.98 µM; hit rate 0.35% among 360,000; AID 602229;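 active = inhibition above the mean of all tested compounds plus 3 SD, cut at about 70% in these data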;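 note: 0% = DMSO with NR2E3 transfected cells and 100% = cells lacking NR2E3 construct; higher means lower luciferase signal from less NR2E3 corepressor binding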
Target sequence (Q9Y5X4 whole entry, looked up, the tested form may be a part): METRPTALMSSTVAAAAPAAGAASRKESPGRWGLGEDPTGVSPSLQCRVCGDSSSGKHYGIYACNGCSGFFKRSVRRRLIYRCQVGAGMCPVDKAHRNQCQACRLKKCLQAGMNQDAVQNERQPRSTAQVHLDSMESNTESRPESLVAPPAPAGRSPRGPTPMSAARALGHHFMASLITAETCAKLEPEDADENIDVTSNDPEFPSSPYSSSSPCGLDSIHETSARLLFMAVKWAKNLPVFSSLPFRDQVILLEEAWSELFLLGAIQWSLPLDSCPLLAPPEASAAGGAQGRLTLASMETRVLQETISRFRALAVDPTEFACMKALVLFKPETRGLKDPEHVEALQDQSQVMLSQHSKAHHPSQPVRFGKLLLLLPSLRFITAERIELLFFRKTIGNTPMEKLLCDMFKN
CHT inh: inhibitors of human choline transporter CHT; CHT-expressing cells, membrane potential dye, choline response; hits give low values; B-score at 10 µM; hit rate 0.86% among 310,000;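 active = B-score over 3 SD under the library average, and starting fluorescence ratio not unusually high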;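 note: choline stimulus applied at its EC90 after an EC20 pre-addition; B-score computed on integrated fluorescence ratio after choline addition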
GalR3 antagonist: antagonists of human GalR3; O60755; HEK293 GalR3-CNG cAMP membrane potential fluorescence; galR3 body fused to GalR1 C-terminus; inhibition, % at 3 µM; hit rate 0.44% among 360,000; AID 651719;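 active = inhibition above the screen-wide average plus 3 SD, cut at about 13% in these data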;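 note: forskolin and galanin both at EC90 stimulate the cells; cAMP rise reported by CNG channel membrane potential dye signal; 0% = forskolin plus galanin with DMSO and 100% = forskolin alone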
CHT allo act: allosteric activators of human choline transporter CHT; AID 488977; hit rate 0.49% among 310,000; CHT-expressing cells, membrane potential dye, choline EC20; hits give high values; LV-AA mutant CHT in HEK293 cells; B-score at 10 µM;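 active = initial fluorescence not abnormally high and integrated response B-score, plate-corrected, over 3 SD above library mean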
NR2E3 ag-2: NR2E3 (human) agonism | Q9Y5X4 | GST-NR2E3/biotin-RetCOR TR-FRET, 1536-well | inhibition of corepressor binding, % at 4.78 µM | hit rate 0.12% among 320,000 | AID 2300;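 active = percent inhibition above the cutoff of mean plus 3 SD of all tested compounds, set per screening campaign, cut at about 20% in these data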;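 note: 0% = DMSO wells and 100% = biotin wells as full block of FRET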
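Material: NR2E3–RetCOR corepressor complex / Amount: 1.35 nM GST-NR2E3 / Medium: Tris pH 7.5 / Compound: single nominal compound dose of 4.8 µM / Incubation: 5 h at 4 °C / Technique: TR-FRET, Eu(K)-anti-GST donor, streptavidin-D2 acceptor, ex 340, em 617/671 nm / Read-out basis: percent loss of FRET ratio relative to control wells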
COUP-TFII inh: inhibitors of human COUP-TFII (NR2F2); AID 686940; inhibition, % at 8.6 µM; HEK293T NGFI-A luciferase reporter, luminescence; hit rate 0.7% among 370,000;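 active = inhibition above a per-plate cutoff, mean inhibition of test wells between control levels plus 3 SD, cut at about 38% in these data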;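 note: cells cotransfected with COUP-TFII expression vector driving the NGFI-A reporter; 0% = median of COUP-TF2 test wells and 100% = reporter-only cells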
CHT activ conf: confirmation of human choline transporter (CHT) activators; CHT-expressing cells, membrane potential dye fluorescence (FDSS); % of choline EC20–EC90 response window; HEK293 expressing CHT LV-AA mutant; choline added at its EC20; activation, % at 10 µM; hit rate 91% among 2,500; shares compounds with CHT allo act;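 active = primary screen active, with duplicate mean activation above negative control mean plus 3 SD, cut at about 11% in these data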
HEK293 MP dye: counter-screen for CHT activators: effect in parental HEK293 cells. shares compounds with CHT allo act. membrane potential dye fluorescence (FDSS); measured after EC20 choline addition. ratio readout change at 10 µM, hits read low. hit rate 62% among 2,500. AID 623908;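 active = duplicate-averaged ratio beyond 3 SD from buffer wells, up or down, though filed actives are nearly all decreases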
* hit, by the source's call; i = inactive; x = no result shown; ! = not active in a repeat.

SMILES	NR2E3 ag-1	CHT inh	GalR3 antagonist	CHT allo act	NR2E3 ag-2	COUP-TFII inh	CHT activ conf	HEK293 MP dye
Cc1ccn2cc(-c3ccc(O)c(O)c3)nc2c1	-178	i	-8	i	-5	-25	36*	-40*
CC1CCN(c2nc3c(c(=O)n(C)c(=O)n3C)n2Cc2ccccc2)CC1	-8	i	-7	6.6*	2	7	7	i
Cc1c(N=Nc2ccc(O)cc2)c(=O)n(-c2ccccc2)n1C	-7	i	7	i	-2	-14	x	x
O=C(CSc1ncnc2scc(-c3ccccc3)c12)N1CCN(c2ccccc2F)CC1	-12	i	-7	i	1	4	42*	i
COC(=O)[C@H](CC(C)C)N(Cc1cn(Cc2ccc(C)cc2)nn1)S(=O)(=O)c1ccccc1Br	x	x	x	x	x	-3	x	x
Fc1ccc(-c2cn(-c3ccccc3)c3[n+]2CCS3)cc1	12	i	2	i	1	9	51*	-42*
CN(C)CCCOc1nc2c(c(=O)n(C)c(=O)n2C)n1C	26	i	-4	9.1*	3	1	49*	-55*
Cc1ccc(-n2cc(CNCCCn3ccnc3C)c(-c3ccc(F)cc3)n2)cc1	-4	i	-4	i	3	7	32*	-32*
CN(C)CCNc1nc(-c2ccco2)c2c(c1C#N)CC(C)(C)OC2	-1	i	-7	11*	-1	5	65*	-91*
Cc1cc(C)c2c(n1)nn1c(NCCN3CCOCC3)cc(C)nc21	-13	i	4	6.9*	-1	-9	50*	-73*
Cc1c(CCOC(=O)c2ccc([N+](=O)[O-])cc2)sc[n+]1CC(=O)c1ccccc1	-14	i	-6	7.1*	3	12	58*	-52*
Cc1cc(Nc2ncc(Cl)cc2Cl)n(-c2ccccc2C)n1	-12	i	-9	8.8*	-1	3	42*	i
CC(NC(=O)COC(=O)Cc1ccsc1)c1ccccc1 (stereo not given)	-25	i	-5	6.4*	1	10	-7	i
CC[N+](CC)(CC)CCOc1cccc(OCC[N+](CC)(CC)CC)c1OCC[N+](CC)(CC)CC	-9	i	x	11*	0	x	72*	-93*
COc1ccc(-c2noc(C3CCCN(C(=O)Nc4ccc(C)c(F)c4)C3)n2)cc1 (stereo not given)	x	x	x	x	x	-10	x	x
CN1[C@H](Cc2ccccc2)COc2cccc(N3CCCC3)c2S1(=O)=O	x	x	x	x	x	8	x	x
Cn1c(N=Nc2ccccc2)nc2ccccc21	-103	i	-2	6.4*	-3	20	29*	-53*
CC(=O)Nc1nc2ncccn2c1-c1ccccc1	x	x	x	x	x	-6	x	x
C=CCNC(=O)c1ccc2c3n(nc2c1)-c1ccc(Cl)cc1CO3	-58	i	-1	6.5*	2	-36	15*	-20*
Cc1nc2ccc(S(=O)(=O)NCC(=O)N(C)Cc3ccccc3Cl)cc2s1	x	x	x	x	x	6	x	x
COc1cc2c(cc1OC)C(C)=NCC2	3	i	-6	14*	3	-15	60*	-68*
Cn1cnc2c(N3CCCCC3)nccc21	-22	i	-4	8.7*	0	7	71*	-64*
COc1ccc(OC)c2sc(N3CCc4ccccc4C3)nc12	-41	i	3	i	3	-18	x	x
COc1ccc(Cn2c(-c3ccc(Br)cc3)c[n+]3ccccc23)cc1	-121	i	5	9.6*	-2	-6	70*	-60*
CCOC(=O)n1c(SCC(N)=O)nc2ccccc21	-1	i	0	i	3	-3	x	x
SMILES	NR2E3 ag-1	CHT inh	GalR3 antagonist	CHT allo act	NR2E3 ag-2	COUP-TFII inh	CHT activ conf	HEK293 MP dye
C/C(=N\N=C(N)N)c1cccc([N+](=O)[O-])c1	-7	i	-3	6.4*	4	-12	27*	-57*
COc1cc(-c2nc3ccccn3c2NCC2CCCO2)ccc1O (stereo not given)	-28	i	-7	i	-4	-19	44*	-47*
CN(C)Cc1cc(C(C)(C)c2cc(CN(C)C)c(O)c(CN(C)C)c2)cc(CN(C)C)c1O	17	i	-4	8.3*	-2	3	52*	-58*
O=C(CSc1nnc(-c2cccnc2)n1-c1ccccc1)Nc1ccc(OCc2ccccc2)cc1	x	x	x	x	x	-2	x	x
COC(=O)[C@]12C[C@H](CC(=O)N3CCN(C(=O)C4CC4)CC3)C(=O)N(Cc3ccco3)C1=C[C@H](C(C)C)O[C@@H]2C1CC1	x	x	x	x	x	9	x	x
COc1ccc(Cn2cc(CN3[C@H](Cc4ccccc4)COc4cc(Br)ccc4S3(=O)=O)nn2)cc1	x	x	x	x	x	-9	x	x
CN1CCN(CC(=O)Nc2sc3c(c2C(=O)Nc2ccccc2)CCCC3)CC1	-18	i	-4	i	-1	5	45*	-31*
Cc1sc2ncnc(NCCCn3ccnc3)c2c1C	-10	i	-1	i	-3	8	48*	-51*
O=c1c2cnn(-c3ccccc3)c2nc(-c2cccs2)n1-c1ccc(Br)cc1	-32	i	-1	i	-1	3	14*	i
Cc1nn2c(NCCN(C)C)c3c(nc2c1-c1ccccc1)CCCC3	21	i	-3	i	0	-8	11*	-51*
COc1ccc(S[C@]2(C(=O)N3CCN(C(C)=O)CC3)CC(=O)N(S(=O)(=O)c3ccc(F)cc3)[C@@H]2c2ccc(OC)cc2)cc1	x	x	x	x	x	16	x	x
COc1ccc(OC)c(NC(=O)c2nnn(CCc3ccccc3)c2N)c1	-19	i	4	i	4	-15	x	x
Cc1ccc(C)c(N2CCN(C3CCCCC3NS(=O)(=O)c3ccccc3)CC2)c1 (stereo not given)	3	i	x	6.3*	0	x	16*	i
Cc1cc(C)c2cc3c(ccn3C3OC[C@H](O)[C@H](O)[C@H]3O)cc2n1 (stereo not given in full)	8	i	4	i	-1	6	62*	-46*
CC(C)=CCc1c2c(c3occ(-c4ccc(O)c(O)c4)c(=O)c3c1O)C=CC(C)(C)O2	-45	x	-1	x	x	29	x	x
O=C1CCCN1c1ccc(S(=O)(=O)NCCc2ccc(Cl)cc2)cc1	18	i	x	i	3	x	x	x
O=C(CSc1nnc(COc2ccccc2)n1Cc1ccco1)Nc1ccc(OCc2ccccc2)cc1	x	x	x	x	x	1	x	x
COc1ccc(C#CCN(Cc2ccc(OC)cc2OC)C(N)=NC(=O)CCc2ccccc2)cc1	x	x	x	x	x	-8	x	x
